Activity calls are given as the source filed them. The rule behind the calls is not given here.
Legend:
[1] = target: T1, Angiotensin-converting enzyme (Rattus norvegicus) (UniProt P47820); assay: In vivo inhibition of Angiotensin I converting enzyme at 100ug/Kg in anaesthetized rats;o denotes 'Inactive'; format: organism-based
T1 sequence (whole entry): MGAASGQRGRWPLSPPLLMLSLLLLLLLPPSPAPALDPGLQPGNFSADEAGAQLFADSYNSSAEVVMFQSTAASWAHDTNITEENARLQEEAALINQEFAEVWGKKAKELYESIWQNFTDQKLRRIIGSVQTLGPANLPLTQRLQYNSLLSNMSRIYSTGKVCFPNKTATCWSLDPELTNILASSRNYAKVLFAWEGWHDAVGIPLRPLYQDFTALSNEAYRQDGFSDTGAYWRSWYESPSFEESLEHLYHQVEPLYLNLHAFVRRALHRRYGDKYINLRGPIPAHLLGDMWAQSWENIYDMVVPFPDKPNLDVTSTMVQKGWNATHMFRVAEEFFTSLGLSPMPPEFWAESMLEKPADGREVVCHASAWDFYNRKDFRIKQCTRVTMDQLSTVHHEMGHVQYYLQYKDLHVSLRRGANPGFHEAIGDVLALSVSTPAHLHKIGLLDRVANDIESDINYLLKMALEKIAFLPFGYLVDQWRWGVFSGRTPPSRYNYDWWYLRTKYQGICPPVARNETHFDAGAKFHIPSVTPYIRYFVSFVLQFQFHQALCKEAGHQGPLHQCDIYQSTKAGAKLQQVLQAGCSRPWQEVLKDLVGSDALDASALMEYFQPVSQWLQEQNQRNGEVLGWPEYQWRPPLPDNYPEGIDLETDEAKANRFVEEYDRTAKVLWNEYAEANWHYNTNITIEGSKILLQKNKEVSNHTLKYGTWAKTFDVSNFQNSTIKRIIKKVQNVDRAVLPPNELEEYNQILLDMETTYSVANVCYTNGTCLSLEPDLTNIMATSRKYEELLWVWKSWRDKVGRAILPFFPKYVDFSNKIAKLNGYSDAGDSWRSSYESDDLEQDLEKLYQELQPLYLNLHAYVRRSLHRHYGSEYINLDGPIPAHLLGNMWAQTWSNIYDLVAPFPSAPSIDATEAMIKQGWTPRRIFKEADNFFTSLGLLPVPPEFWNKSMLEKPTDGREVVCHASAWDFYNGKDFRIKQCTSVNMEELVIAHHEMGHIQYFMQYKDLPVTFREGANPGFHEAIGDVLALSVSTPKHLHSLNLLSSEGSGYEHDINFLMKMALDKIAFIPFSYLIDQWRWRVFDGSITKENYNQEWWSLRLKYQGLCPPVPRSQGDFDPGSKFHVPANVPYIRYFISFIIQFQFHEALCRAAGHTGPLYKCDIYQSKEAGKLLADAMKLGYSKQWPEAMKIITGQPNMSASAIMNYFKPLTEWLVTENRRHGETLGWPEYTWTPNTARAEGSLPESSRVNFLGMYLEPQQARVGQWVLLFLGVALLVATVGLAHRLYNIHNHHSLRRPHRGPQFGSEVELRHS
Method in brief: (§1)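 Sprague–Dawley rats under inactin (100 mg/kg) or dial urethane; carotid and jugular cannulas, arterial blood pressure recorded. Angiotensin I response as percent of control; ID50 by linear regression.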

[2] = target: T1, Angiotensin-converting enzyme (Rattus norvegicus); assay: Compound was tested for bradykinin potentiation at 0.1 ug/kg dose; format: functional
[3] = target: T1, Angiotensin-converting enzyme (Rattus norvegicus); assay: (§2) In vivo inhibition of Angiotensin I converting enzyme in anaesthetized rats; format: organism-based
[4] = target: T2, Angiotensin-converting enzyme (Oryctolagus cuniculus) (UniProt P12822); assay: In vitro inhibition of Angiotensin I converting enzyme relative to captopril(=1)
T2 sequence (whole entry): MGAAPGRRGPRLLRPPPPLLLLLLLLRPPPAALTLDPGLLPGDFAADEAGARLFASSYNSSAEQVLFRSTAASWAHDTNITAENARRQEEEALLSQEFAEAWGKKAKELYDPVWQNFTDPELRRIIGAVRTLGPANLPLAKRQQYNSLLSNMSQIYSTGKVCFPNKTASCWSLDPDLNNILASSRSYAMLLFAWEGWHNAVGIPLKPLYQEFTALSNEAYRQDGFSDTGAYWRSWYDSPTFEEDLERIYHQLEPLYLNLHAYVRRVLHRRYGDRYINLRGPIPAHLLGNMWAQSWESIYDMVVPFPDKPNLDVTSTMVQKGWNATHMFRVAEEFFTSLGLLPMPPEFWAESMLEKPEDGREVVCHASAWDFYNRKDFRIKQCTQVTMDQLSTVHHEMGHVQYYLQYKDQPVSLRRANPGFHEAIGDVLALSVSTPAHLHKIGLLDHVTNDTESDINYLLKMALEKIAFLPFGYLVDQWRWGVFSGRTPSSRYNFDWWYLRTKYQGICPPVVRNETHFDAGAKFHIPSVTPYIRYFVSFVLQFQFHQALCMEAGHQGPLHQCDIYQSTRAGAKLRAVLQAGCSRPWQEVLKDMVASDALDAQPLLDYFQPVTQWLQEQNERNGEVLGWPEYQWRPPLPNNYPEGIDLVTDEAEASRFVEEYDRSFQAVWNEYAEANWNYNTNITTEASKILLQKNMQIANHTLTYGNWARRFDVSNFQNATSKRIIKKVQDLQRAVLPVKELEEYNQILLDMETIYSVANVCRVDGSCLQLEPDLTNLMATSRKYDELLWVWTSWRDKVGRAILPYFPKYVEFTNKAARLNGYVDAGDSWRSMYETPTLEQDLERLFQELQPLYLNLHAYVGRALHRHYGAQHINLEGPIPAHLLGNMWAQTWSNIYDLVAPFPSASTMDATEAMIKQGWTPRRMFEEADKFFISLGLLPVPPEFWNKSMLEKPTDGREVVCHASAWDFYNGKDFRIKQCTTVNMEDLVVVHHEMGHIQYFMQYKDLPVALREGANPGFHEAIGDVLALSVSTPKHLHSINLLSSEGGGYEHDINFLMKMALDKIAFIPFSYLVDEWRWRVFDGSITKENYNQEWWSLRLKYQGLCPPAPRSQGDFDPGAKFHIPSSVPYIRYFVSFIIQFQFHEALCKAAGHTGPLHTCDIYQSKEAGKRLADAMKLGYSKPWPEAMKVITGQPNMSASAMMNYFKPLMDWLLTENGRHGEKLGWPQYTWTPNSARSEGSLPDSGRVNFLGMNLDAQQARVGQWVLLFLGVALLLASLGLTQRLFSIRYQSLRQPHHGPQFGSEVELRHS
Method in brief: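 Crude ACE from rabbit lung acetone powder extracted in 50 mM potassium phosphate pH 8.3, spun 40000g. Final assay: 100 mM phosphate pH 8.3, 300 mM NaCl, 5 mM hippuryl-His-Leu; enzyme added last, 30 min at 37 °C, stopped with HCl. Hippuric acid extracted into EtOAc, dried, redissolved in water, read by absorbance.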

[5] = target: T1, Angiotensin-converting enzyme (Rattus norvegicus); assay: In vivo inhibition of Angiotensin I converting enzyme at […] in anaesthetized rats;z denotes 'Inactive'; format: organism-based; method in brief: as §1
Rattus norvegicus [6] = species: Rattus norvegicus; assay: Compound was tested peroral on the spontaneous hypertensive rat; format: functional
Method in brief: (§3)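 Spontaneously hypertensive rats; drug in 0.4% methylcellulose, or water, saline or 5% ethanol. Aortic catheter via caudal artery under ether, rats conscious in restrainers; pressure averaged over 30 min, heart rate from pulse trace. Dosed after about 90 min, usually followed for 4 h.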

Rattus norvegicus [7] = assay: Compound was tested orally on the spontaneous hypertensive rat and blood pressure noted at half-hour interval; format: functional; method in brief: as §3
[8] = target: T1, Angiotensin-converting enzyme (Rattus norvegicus); assay: as §2; format: organism-based; method in brief: as §1; remark: listed apart in the source
[9] = target: T1, Angiotensin-converting enzyme (Rattus norvegicus); assay: In vivo inhibition of Angiotensin I converting enzyme at […] in anaesthetized rats.;z denotes 'Inactive'; format: organism-based; method in brief: as §1
Rattus norvegicus [10] = assay: Compound was tested for bradykinin potentiation at 0.1 ug/kg dose.; format: functional
[11] = target: T1, Angiotensin-converting enzyme (Rattus norvegicus); assay: In vivo inhibition of Angiotensin I converting enzyme at 100 ug/kg in anaesthetized rats; format: organism-based; method in brief: as §1
[12] = target: T1, Angiotensin-converting enzyme (Rattus norvegicus); assay: In vivo inhibition of Angiotensin I converting enzyme at 100ug/Kg in anaesthetized rats;z denotes 'Inactive'; format: organism-based; method in brief: as §1

Structure (SMILES)	relative potency [4]	Delta blood pressure [2] [mmHg]	also measured
CC(CS)C(=O)N1C[C@H](OCCOc2ccccc2)C[C@H]1C(=O)O (stereo not given in full)	–	9	ID50 [1]: inactive
CC(CS)C(=O)N1CC2(C[C@H]1C(=O)O)OCCO2 (stereo not given in full)	1	43	ID50 [3]: 0.065 mg/kg
CC(CS)C(=O)N1C[C@H](Oc2ccc(Cl)cc2)C[C@H]1C(=O)O (stereo not given in full)	–	23	ID50 [1]: inactive
CC(CS)C(=O)N1C[C@@H](SCc2ccccc2)C[C@H]1C(=O)O (stereo not given in full)	–	5	ID50 [5]: Inactive at 100 ug/kg
O=C(O)[C@@H]1CC2(CN1C(=O)CCS)SCCCS2	1	19	ID50 [3]: 0.01 mg/kg
CC(CS)C(=O)N1CC2(C[C@H]1C(=O)O)SCCS2 (stereo not given in full)	1.26	34	ID50 [3]: 0.026 mg/kg; SHR delta blood pressure (Rattus norvegicus [6]): 35 dec; SHR delta blood pressure (Rattus norvegicus [7]): 22 dec
CC(CS)C(=O)N1C[C@@H](Sc2ccccc2)C[C@H]1C(=O)O (stereo not given in full)	–	22	ID50 [8]: 0.544 mg/kg
COC1(OC)C[C@@H](C(=O)O)N(C(=O)C(C)CS)C1 (stereo not given in full)	0.9	–	–
CC(CS)C(=O)N1CC2(C[C@H]1C(=O)O)SCCCS2 (stereo not given in full)	1.07	–	ID50 [3]: 0.048 mg/kg
CC(CS)C(=O)N1C[C@@H](O)C[C@H]1C(=O)O (stereo not given in full)	–	40	ID50 [8]: 0.367 mg/kg
CO[C@@H]1C[C@@H](C(=O)O)N(C(=O)C(C)CS)C1 (stereo not given in full)	0.5	–	ID50 [8]: 1.21 mg/kg
COC1=C[C@@H](C(=O)O)N(C(=O)C(C)CS)C1 (stereo not given in full)	–	52	ID50 [1]: inactive
CC(CS)C(=O)N1CC2(C[C@H]1C(=O)O)OCC(C)(C)CO2 (stereo not given in full)	1	46	ID50 [3]: 0.359 mg/kg; Delta blood pressure (Rattus norvegicus [7]): 25 mmHg
CC(CS)C(=O)N1C[C@H](OCc2ccccc2)C[C@H]1C(=O)O (stereo not given in full)	–	47	ID50 [8]: 0.508 mg/kg
CCOCCO[C@@H]1C[C@@H](C(=O)O)N(C(=O)C(C)CS)C1 (stereo not given in full)	–	45	ID50 [8]: 0.372 mg/kg
CC(CS)C(=O)N1C[C@H](F)C[C@H]1C(=O)O (stereo not given in full)	–	53	ID50 [1]: inactive
CO/N=C1\C[C@@H](C(=O)O)N(C(=O)C(C)CS)C1 (stereo not given in full)	1	–	–
O=C(O)[C@@H]1CC2(CN1C(=O)CCS)SCCS2	2.6	38	ID50 [3]: 0.078 mg/kg
CC(CS)C(=O)N1C[C@H](O)C[C@H]1C(=O)O (stereo not given in full)	–	48	ID50 [8]: 0.253 mg/kg
C[C@H](CS)C(=O)N1CC2(C[C@H]1C(=O)O)SCCS2	4	–	SHR delta blood pressure (Rattus norvegicus [7]): 17 dec; Delta blood pressure (Rattus norvegicus [10]): 43 mmHg
CC(CS)C(=O)N1C[C@@H](F)C[C@H]1C(=O)O (stereo not given in full)	–	–	ID50 [11]: 0.581 mg/kg
CC(CS)C(=O)N1C[C@@H](N=[N+]=[N-])C[C@H]1C(=O)O (stereo not given in full)	0.54	–	–
CS[C@H]1C[C@@H](C(=O)O)N(C(=O)C(C)CS)C1 (stereo not given in full)	–	–	ID50 [8]: 0.398 mg/kg
CC(CS)C(=O)N1C[C@@H](SC2CCCCC2)C[C@H]1C(=O)O (stereo not given in full)	–	6	ID50 [12]: Inactive at 100 ug/kg
CC(CS)C(=O)N1C[C@@H](C#N)C[C@H]1C(=O)O (stereo not given in full)	–	47	ID50 [1]: inactive

The next lines start with results.

relative potency [4]	Structure (SMILES)	Delta blood pressure [2] [mmHg]	also measured
0.53	CO[C@H]1C[C@@H](C(=O)O)N(C(=O)C(C)CS)C1 (stereo not given in full)	60	ID50 [8]: 0.073 mg/kg
0.56	CC(CS)C(=O)N1C[C@@H](OCc2ccccc2)C[C@H]1C(=O)O (stereo not given in full)	40	ID50 [9]: Inactive at 100 ug/kg
